From PubChem BioAssay come the findings set out here.

Structures are written as SMILES. The source made the active and inactive calls.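 Rule for the calls, unless noted: active = inhibition at or above 50% at 10 µM; inactive = inhibition below 50%.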

A short description of test [1]: inhibitors of TNFa-induced NFkB p65 translocation, primary screen, imaging, HUVEC, MLSMR starter and 10KST1 sets (AID 438;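 active = inhibition above 20% together with a positive visual image hit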;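 note: compound added about 3h40 before a 20 min TNFalpha stimulation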;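 for inhibition: signal is the nuclear over cytoplasmic p65 intensity ratio per well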). Conditions: HUVEC TNFa-induced p65 nuclear translocation; cell count: measured here: nuclei count (cytotoxicity indicator), at 2.08 µM; inhibition: at 2 µM, stronger effect = higher value, 0% TNFa-plus-vehicle, 100% no-TNFa wells.
Test [2] in a line: inhibitors of mutant huntingtin aggregation, primary screen, imaging, exon1htt(103Q)mCFP cells, high-content imaging (AID 483;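 active = visual image review flags a hit and inhibition of aggregation exceeds 20%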;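 note: compound exposure lasted 3 days before fixation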;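 for nuclei count: percent of the per-plate median nuclei count of sample wells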). Conditions: exon1htt(103Q)mCFP cell line, aggregate imaging, at 2 µM; inhibition of aggregation: stronger effect = higher value; nuclei count: measured here: cell count, toxicity.
Test [3] in a line: inhibitors of E-selectin induction by TNFa, primary screen, imaging, HUVEC, immunofluorescence, MLSMR starter and 10KST1 sets (AID 487;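 active = visually confirmed hit in the image check and inhibition above 20%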;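 for inhibition: signal is fraction of cell area covered by stained E-selectin grains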;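 for nuclei count: 100% = median nuclei count of all wells on the same plate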). The following applies: HUVEC TNFalpha-induced E-selectin immunofluorescence imaging, at 2 µM; inhibition: stronger effect = higher value; nuclei count: measured here: cell number, toxicity.
Test [4] deals with Voltage-gated potassium channel subunit beta-2 (Rattus norvegicus) (UniProt P62483). Kind of test: KvBeta enzyme negative modulators, primary screen, biochemical, NADPH fluorescence (AID 622;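 active = fluorescence slope higher than the sample average by over 3 SD, cut at about -0.22 in these data, passing the limit was not always enough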;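 note: slope of raw intensity against log time taken from 70 to 1610 s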). Conditions: recombinant KvBeta, 4-cyanobenzaldehyde reduction, at 10 µM, stronger effect = higher value.
Sequence of Voltage-gated potassium channel subunit beta-2 (Rattus norvegicus) (P62483 whole entry, looked up): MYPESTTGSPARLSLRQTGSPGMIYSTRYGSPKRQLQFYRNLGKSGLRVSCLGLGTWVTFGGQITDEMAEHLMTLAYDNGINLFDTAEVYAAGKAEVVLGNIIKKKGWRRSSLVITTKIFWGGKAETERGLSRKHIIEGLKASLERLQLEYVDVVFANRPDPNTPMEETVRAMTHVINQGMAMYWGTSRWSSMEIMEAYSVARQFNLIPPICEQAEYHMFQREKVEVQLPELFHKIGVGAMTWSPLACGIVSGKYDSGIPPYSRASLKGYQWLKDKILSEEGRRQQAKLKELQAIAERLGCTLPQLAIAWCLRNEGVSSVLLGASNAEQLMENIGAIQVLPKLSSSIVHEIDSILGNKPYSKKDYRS
Test [5] has the same target. Kind of test: KvBeta positive modulators, primary screen, biochemical, NADPH fluorescence (AID 623;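 active = NADPH fluorescence slope more negative than the mean of all samples by about 3 SD, 99.7% confidence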;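 note: fluorescence intensity change per second fitted from 20 to 320 s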). The following applies: Recombinant KvBeta, NADPH fluorescence decrease slope, 10 min; at 10 µM; stronger effect = lower value.
Test [6] deals with Muscarinic acetylcholine receptor M4 (Homo sapiens) (UniProt P08173). The experiment in a line: compounds altering M4/GIRK thallium flux, either direction, primary screen, M4 allosteric agonist project, cell-based, HEK293 M4/GIRK, BTC-AM (AID 625;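 active = fluorescence slope after compound addition differing from the mean of all tested samples at 99.7% confidence, mostly higher but some lower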;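 note: thallium influx through GIRK channels coupled to M4 in HEK293 cells with BTC-AM dye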). The following applies: at 10 µM, actives lie on both sides. The method in brief:
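Material: M4/GIRK1/GIRK2 stable HEK293 cell line. Medium: pH 7.3 thallium assay buffer. Dosing: single compound concentration, 10 µM final. Schedule: 1 h dye loading, 2 min kinetic read. Measured by: kinetic fluorescence with BTC-AM dye. Read-out: post-addition slope, 15–24 s, of baseline-normalized fluorescence. Benchmarks: carbachol and DMSO controls.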

The nature of test [7]: inhibitors of Sendai virus-induced IRF3 signaling, primary screen, TLR/RLR signaling modifier project, cell-based, Sendai virus stimulus, luciferase, 10K MLSCN set (AID 602276).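 Note: firefly luciferase from ISG56 promoter only with Renilla not read in this screen; 0% = Sendai virus plus DMSO and 100% = medium plus DMSO without virus.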 The following applies: HEK293 RL24 IRF3 luciferase reporter, at 10 µM, stronger effect = higher value.
Test [8] is described as follows: inhibitors of poly I:C-induced TLR3 signaling, primary screen, cell-based, poly I:C stimulus, luciferase, 10K MLSCN set (AID 602277;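 active = inhibition of the reporter signal at or above 50%; inactive = inhibition below 50%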). The following applies: HEK293-TLR3 RL24 IRF3 luciferase reporter, at 10 µM, stronger effect = higher value.

Sequence of Muscarinic acetylcholine receptor M4 (Homo sapiens) (P08173 whole entry, looked up): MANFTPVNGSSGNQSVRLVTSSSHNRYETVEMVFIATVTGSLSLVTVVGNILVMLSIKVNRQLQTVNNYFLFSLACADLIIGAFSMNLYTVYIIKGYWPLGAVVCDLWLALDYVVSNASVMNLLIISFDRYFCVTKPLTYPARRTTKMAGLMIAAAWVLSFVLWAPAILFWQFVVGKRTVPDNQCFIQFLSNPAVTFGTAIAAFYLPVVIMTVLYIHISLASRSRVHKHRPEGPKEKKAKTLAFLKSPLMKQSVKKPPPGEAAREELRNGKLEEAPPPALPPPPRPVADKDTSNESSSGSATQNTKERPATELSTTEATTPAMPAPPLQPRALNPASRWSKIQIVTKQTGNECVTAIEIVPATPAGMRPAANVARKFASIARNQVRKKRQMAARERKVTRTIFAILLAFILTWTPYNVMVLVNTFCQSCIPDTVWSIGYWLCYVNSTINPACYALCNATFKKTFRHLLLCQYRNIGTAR

`COC(=O)c1c(NC(=O)C2CC=CCC2C(=O)O)sc(C(N)=O)c1C` (centres undefined): the cell count in test [1] worked out at 654. For the same compound, the inhibition in test [1] is -2.4% (inactive); in test [3] it was -10.1% (inactive); in test [7] it was 0.24% (inactive); in test [8] it was 11% (inactive). The inhibition of aggregation in test [2] is 7.8% (inactive). Also, the results for the nuclei count in test [2] and in test [3] were 96.4% and 113%, respectively. Besides, the results for the fluorescence slope in test [4] and in test [6] were -0.495 (inactive) and 0.00475 (inactive), respectively. Besides, the NADPH fluorescence slope in test [5] is -4.4e-05 (inactive).

On to `Cc1onc(-c2ccccc2)c1C(=O)Nc1ccnn1C1CCCCC1`, for which the cell count in test [1] is 387. The inhibition in test [1] was 1.4% (inactive); in test [3], 8.4% (inactive); in test [7] it was 9.16% (inactive); in test [8] it was 18.3% (inactive). Moreover, the inhibition of aggregation in test [2] was 0.6% (inactive). In addition, the nuclei count in test [2] stood at 94.4%; in test [3], 81.7%. For the same compound, the results for the fluorescence slope in test [4] and in test [6] were -0.367 (inactive) and 0.00689 (inactive), respectively. Also, the NADPH fluorescence slope in test [5] was -8.4e-05 (inactive).

With `COc1cccc(Nc2c(F)c(F)c(F)c(F)c2C(=O)O)c1`, the cell count in test [1] was 246. The inhibition in test [1] is -4% (inactive); in test [3], -11.9% (inactive); in test [7], 10.2% (inactive); in test [8], 11.4% (inactive). In addition, in test [2], the inhibition of aggregation was 9.3% (inactive). Besides, the nuclei count in test [2] turned out to be 77.5%; in test [3], 96.6%. Moreover, the values for the fluorescence slope in test [4] and in test [6] were -0.587 (inactive) and 0.00658 (inactive), respectively. For the same compound, in test [5], the NADPH fluorescence slope was -3.3e-05 (inactive).

For the compound `CC(NC(=O)c1ccco1)C(c1cccs1)N1CCN(c2ccc(F)cc2)CC1` (centres undefined), the cell count in test [1] stood at 519. The inhibition in test [1] is -0.2% (inactive); in test [3], -22.2% (inactive); in test [7] it was 11.9% (inactive); in test [8], 12.2% (inactive). Also, in test [2], the inhibition of aggregation was -0.1% (inactive). Also, the values for the nuclei count in test [2] and in test [3] were 82% and 114%, respectively. Also, the figures for the fluorescence slope in test [4] and in test [6] were -0.489 (inactive) and 0.00654 (inactive), respectively. In addition, the NADPH fluorescence slope in test [5] is 0.000157 (inactive).

For `CCOC(=O)c1sc2nc(C)cc(C)c2c1N`, the cell count in test [1] stood at 443. Also, the inhibition in test [1] was 8.7% (inactive); in test [3] it was -26% (inactive); in test [7], -33.2% (inactive); in test [8], -45.5% (inactive). The inhibition of aggregation in test [2] was -13.6% (inactive). Further, the nuclei count was 111% in test [2] and 127% in test [3]. The figures for the fluorescence slope in test [4] and in test [6] were -0.105 (inactive) and 0.00463 (inactive), respectively. In addition, in test [5], the NADPH fluorescence slope is -1.9e-05 (inactive).

`O=C(Nc1ccc(S(=O)(=O)NC2CCCC2)cc1)c1cnccn1`: the cell count in test [1] is 288. In addition, the inhibition in test [1] was 1.5% (inactive); in test [3], -54% (inactive); in test [7] it was 10.3% (inactive); in test [8], 11.7% (inactive). Further, the inhibition of aggregation in test [2] was 0.6% (inactive). Besides, the values for the nuclei count in test [2] and in test [3] were 97.1% and 117%, respectively. Moreover, the results for the fluorescence slope in test [4] and in test [6] were -0.543 (inactive) and 0.00448 (inactive), respectively. Moreover, the NADPH fluorescence slope in test [5] was -1.1e-05 (inactive).

On to `c1ccc(-c2csc(N3CCCCCC3)n2)cc1`, for which the cell count in test [1] amounted to 403. Moreover, the inhibition in test [1] is 7.3% (inactive); in test [3], -77.2% (inactive); in test [7] it was -82.9% (inactive); in test [8] it was -160% (inactive). In test [2], the inhibition of aggregation was -6.8% (inactive). Moreover, the nuclei count came to 112% in test [2] and 110% in test [3]. In addition, the figures for the fluorescence slope in test [4] and in test [6] were -0.551 (inactive) and 0.0048 (inactive), respectively. Besides, the NADPH fluorescence slope in test [5] is 9.4e-06 (inactive).

As for `O=C(NCC1COCCO1)C1CCN(S(=O)(=O)c2ccccc2)CC1` (centres undefined), in test [1], the cell count was 621. For the same compound, the inhibition is -9.6% (inactive) in test [1], -28.6% (inactive) in test [3], 12% (inactive) in test [7] and 0.992% (inactive) in test [8]. Also, the inhibition of aggregation in test [2] was -7.6% (inactive). The results for the nuclei count in test [2] and in test [3] were 111% and 112%, respectively. Moreover, the results for the fluorescence slope in test [4] and in test [6] were -0.557 (inactive) and 0.0061 (inactive), respectively. Moreover, the NADPH fluorescence slope in test [5] was 3.3e-05 (inactive).

With `COCCOC(=O)C1=C(C)N=c2s/c(=C\c3cccs3)c(=O)n2C1c1cccs1` (centres undefined), in test [1], the cell count was 331. Further, the inhibition in test [1] is -4.7% (inactive); in test [3], -148% (inactive); in test [7], -5.37% (inactive); in test [8], -16.7% (inactive). For the same compound, the inhibition of aggregation in test [2] was -47% (inactive). In addition, the nuclei count came to 98.1% in test [2] and 110% in test [3]. Moreover, the fluorescence slope is -0.251 (inactive) in test [4] and 0.00423 (inactive) in test [6]. Moreover, in test [5], the NADPH fluorescence slope was -1.4e-05 (inactive).

Turning to `Cc1ccc(-c2nnc(-c3ccc(Br)cc3)o2)o1`, the cell count in test [1] was 454. Further, the inhibition in test [1] is 0.5% (inactive); in test [3] it was -31.4% (inactive); in test [7] it was -38.9% (inactive); in test [8], -108% (inactive). For the same compound, the inhibition of aggregation in test [2] is -10.6% (inactive). Further, the nuclei count in test [2] came out at 116%; in test [3] it was 102%. The figures for the fluorescence slope in test [4] and in test [6] were -0.389 (inactive) and 0.00923 (inactive), respectively. For the same compound, the NADPH fluorescence slope in test [5] is -3e-05 (inactive).

Consider `O=S(=O)(c1ccccc1)N1CCSC1c1ccco1` (centres undefined), for which, in test [1], the cell count was 444. The inhibition in test [1] is 1.2% (inactive); in test [3], 33.5% (inactive); in test [7] it was -30.7% (inactive); in test [8] it was -9.12% (inactive). Moreover, the inhibition of aggregation in test [2] was 7% (inactive). For the same compound, the nuclei count in test [2] is 100%; in test [3], 102%. For the same compound, the fluorescence slope in test [4] is -0.555 (inactive); in test [6], 0.00572 (inactive). For the same compound, the NADPH fluorescence slope in test [5] was -4e-05 (inactive).

With `COc1ccc2c(c1)C(=NO)c1cc(OC)ccc1-2`, in test [1], the cell count was 667. The inhibition in test [1] is -26.7% (inactive); in test [3], -48.8% (inactive); in test [7], -23.1% (inactive); in test [8] it was -28.9% (inactive). In test [2], the inhibition of aggregation was 15.4% (inactive). The nuclei count stood at 101% in test [2] and 116% in test [3]. Besides, the fluorescence slope in test [4] was -0.373 (inactive); in test [6] it was 0.00525 (inactive). In addition, in test [5], the NADPH fluorescence slope is -8e-05 (inactive).

Turning to `COc1ccc(-c2noc(-c3cc(Cl)ccc3Cl)n2)cc1OC`, the cell count in test [1] was 686. Moreover, the inhibition in test [1] is -10.5% (inactive); in test [3], 14.6% (inactive); in test [7] it was 0.153% (inactive); in test [8] it was -15.5% (inactive). Besides, the inhibition of aggregation in test [2] is -10.9% (inactive). Further, the nuclei count in test [2] is 104%; in test [3], 86.8%. Moreover, the figures for the fluorescence slope in test [4] and in test [6] were -0.526 (inactive) and 0.00828 (inactive), respectively. The NADPH fluorescence slope in test [5] was -2.2e-05 (inactive).

For the compound `COc1cccc(C(=O)CSc2nnc(COc3cccc4cccnc34)o2)c1`, the cell count in test [1] was 558. The inhibition in test [1] is -6.3% (inactive); in test [3], -1.4% (inactive); in test [7], -8.03% (inactive); in test [8] it was -13.7% (inactive). The inhibition of aggregation in test [2] is -10.3% (inactive). Moreover, the nuclei count in test [2] is 117%; in test [3], 197%. Further, the results for the fluorescence slope in test [4] and in test [6] were -0.51 (inactive) and 0.00397 (inactive), respectively. Besides, in test [5], the NADPH fluorescence slope is 3.4e-05 (inactive).
